Assay results published in ChEMBL document CHEMBL4138242, “Synthesis and antibacterial evaluation of novel cationic chalcone derivatives possessing broad spectrum antibacterial activity” (Eur J Med Chem, 2018).
The source made the active and inactive calls. No cut-off for these calls is given here.

System: Klebsiella pneumoniae
Assay: Antibacterial activity against drug-resistant carbapenemase producing Klebsiella pneumoniae clinical isolate KP-14-3 after 16 to 20 hrs by broth microdilution method
Format: functional
Procedure, shortened: (§1)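 CLSI broth microdilution in Mueller-Hinton broth. A 4-6 h culture was diluted to about 10⁶ CFU/mL and mixed 1:1 with compound dilutions prepared at 256 to 0.5 µg/mL from aqueous stocks. Plates were incubated at 37 °C for 16-20 h and read visually for MIC. Each concentration was run in duplicate, and the experiment was repeated at least twice. Vancomycin and meropenem were comparators.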

Row | Compound | MIC [µg/mL]
1 | CCCCCCCC[N+](C)(C)CC(=O)Nc1ccc(C(=O)/C=C/c2ccc3ccccc3c2)cc1.[Cl-] | 16

System: Escherichia coli
Assay: Antibacterial activity against drug-resistant NDM1 producing Escherichia coli clinical isolate EC-13-49 after 16 to 20 hrs by broth microdilution method
Format: functional
Procedure, shortened: as §1

Row | Compound | MIC [µg/mL]
2 | CCCCCCCC[N+](C)(C)CC(=O)Nc1ccc(C(=O)/C=C/c2ccc3ccccc3c2)cc1.[Cl-] | 16

System: Escherichia coli
Assay: Induction of cytoplasmic membrane depolarization in Escherichia coli ATCC 25922 at 10 to 20 ug/ml measured every 2 mins for 12 mins by DiSC35 dye-based fluorescence assay
Format: functional, organism-based
Procedure, shortened: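 Mid-log cells (~10⁸ CFU/mL) were suspended in PBS (S. aureus) or HEPES/glucose/KCl with EDTA (E. coli). They were preloaded with DiSC3(5) for 30 min (S. aureus) or 40 min (E. coli), and baseline fluorescence was read for 8 min. Compound was added to 20 µg/mL final, and fluorescence (ex 622/em 670 nm) was read every 2 min for 12 min. Water served as control.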

Row | Compound | Activity
3 | CCCCCCCC[N+](C)(C)CC(=O)Nc1ccc(C(=O)/C=C/c2ccc3ccccc3c2)cc1.[Cl-] | Active

System: Staphylococcus aureus
Assay: Antibacterial activity against methicillin-resistant Staphylococcus aureus clinical isolate 0906202 after 16 to 20 hrs by broth microdilution method
Format: functional
Procedure, shortened: as §1

Row | Compound | MIC [µg/mL]
4 | CCCCCCCC[N+](C)(C)CC(=O)Nc1ccc(C(=O)/C=C/c2ccc3ccccc3c2)cc1.[Cl-] | 32

System: Staphylococcus aureus
Assay: Antibacterial activity against methicillin-resistant Staphylococcus aureus clinical isolate 1105183 cono7 after 16 to 20 hrs by broth microdilution method
Format: functional
Procedure, shortened: as §1

Row | Compound | MIC [µg/mL]
5 | CCCCCCCC[N+](C)(C)CC(=O)Nc1ccc(C(=O)/C=C/c2ccc3ccccc3c2)cc1.[Cl-] | 1

System: Escherichia coli
Assay: Antibacterial activity against drug-resistant NDM1 producing Escherichia coli clinical isolate CF-13-61 after 16 to 20 hrs by broth microdilution method
Format: functional
Procedure, shortened: as §1

Row | Compound | MIC [µg/mL]
6 | CCCCCCCC[N+](C)(C)CC(=O)Nc1ccc(C(=O)/C=C/c2ccc3ccccc3c2)cc1.[Cl-] | 1

System: Escherichia coli
Assay: Induction of inner membrane permeabilization in Escherichia coli ATCC 25922 at 10 to 20 ug/ml measured every 2 mins for 12 mins by propidium iodide staining-based fluorescence assay
Format: functional, organism-based
Procedure, shortened: (§2)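 Mid-log cells (~10⁸ CFU/mL) were suspended in PBS (S. aureus) or HEPES/glucose/KCl (E. coli). They were preincubated with propidium iodide for 30 min (S. aureus) or 40 min (E. coli), and baseline fluorescence was read for 8 min. Compound was added to 20 µg/mL final, and fluorescence (ex 535/em 617 nm) was read every 2 min for 12 min.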

Row | Compound | Activity
7 | CCCCCCCC[N+](C)(C)CC(=O)Nc1ccc(C(=O)/C=C/c2ccc3ccccc3c2)cc1.[Cl-] | Active

System: Klebsiella pneumoniae
Assay: Antibacterial activity against drug-resistant carbapenemase producing Klebsiella pneumoniae clinical isolate KP-14-18 after 16 to 20 hrs by broth microdilution method
Format: functional
Procedure, shortened: as §1

Row | Compound | MIC [µg/mL]
8 | CCCCCCCC[N+](C)(C)CC(=O)Nc1ccc(C(=O)/C=C/c2ccc3ccccc3c2)cc1.[Cl-] | > 128

System: Klebsiella pneumoniae
Assay: Antibacterial activity against drug-resistant carbapenemase producing Klebsiella pneumoniae clinical isolate KP-14-8 after 16 to 20 hrs by broth microdilution method
Format: functional
Procedure, shortened: as §1

Row | Compound | MIC [µg/mL]
9 | CCCCCCCC[N+](C)(C)CC(=O)Nc1ccc(C(=O)/C=C/c2ccc3ccccc3c2)cc1.[Cl-] | 16

System: Escherichia coli
Assay: Antibacterial activity against drug-resistant NDM1 producing Escherichia coli clinical isolate 1460 after 16 to 20 hrs by broth microdilution method
Format: functional
Procedure, shortened: as §1

Row | Compound | MIC [µg/mL]
10 | CCCCCCCC[N+](C)(C)CC(=O)Nc1ccc(C(=O)/C=C/c2ccc3ccccc3c2)cc1.[Cl-] | 16

System: Klebsiella pneumoniae
Assay: Antibacterial activity against drug-resistant carbapenemase producing Klebsiella pneumoniae clinical isolate KP-14-1 after 16 to 20 hrs by broth microdilution method
Format: functional
Procedure, shortened: as §1

Row | Compound | MIC [µg/mL]
11 | CCCCCCCC[N+](C)(C)CC(=O)Nc1ccc(C(=O)/C=C/c2ccc3ccccc3c2)cc1.[Cl-] | > 128

System: Klebsiella pneumoniae
Assay: Antibacterial activity against drug-resistant carbapenemase producing Klebsiella pneumoniae clinical isolate KP-14-45 after 16 to 20 hrs by broth microdilution method
Format: functional
Procedure, shortened: as §1

Row | Compound | MIC [µg/mL]
12 | CCCCCCCC[N+](C)(C)CC(=O)Nc1ccc(C(=O)/C=C/c2ccc3ccccc3c2)cc1.[Cl-] | > 128

System: Staphylococcus aureus
Assay: Antibacterial activity against methicillin-resistant Staphylococcus aureus clinical isolate 1208143 after 16 to 20 hrs by broth microdilution method
Format: functional
Procedure, shortened: as §1

Row | Compound | MIC [µg/mL]
13 | CCCCCCCC[N+](C)(C)CC(=O)Nc1ccc(C(=O)/C=C/c2ccc3ccccc3c2)cc1.[Cl-] | 2

System: Staphylococcus aureus
Assay: Antibacterial activity against methicillin-resistant Staphylococcus aureus clinical isolate 1207007 after 16 to 20 hrs by broth microdilution method
Format: functional
Procedure, shortened: as §1

Row | Compound | MIC [µg/mL]
14 | CCCCCCCC[N+](C)(C)CC(=O)Nc1ccc(C(=O)/C=C/c2ccc3ccccc3c2)cc1.[Cl-] | 2

System: Klebsiella pneumoniae
Assay: Antibacterial activity against drug-resistant carbapenemase producing Klebsiella pneumoniae clinical isolate KP-13-55 after 16 to 20 hrs by broth microdilution method
Format: functional
Procedure, shortened: as §1

Row | Compound | MIC [µg/mL]
15 | CCCCCCCC[N+](C)(C)CC(=O)Nc1ccc(C(=O)/C=C/c2ccc3ccccc3c2)cc1.[Cl-] | > 128

System: Escherichia coli
Assay: Antibacterial activity against drug-resistant NDM1 producing Escherichia coli clinical isolate Ecl-14-58 after 16 to 20 hrs by broth microdilution method
Format: functional
Procedure, shortened: as §1

Row | Compound | MIC [µg/mL]
16 | CCCCCCCC[N+](C)(C)CC(=O)Nc1ccc(C(=O)/C=C/c2ccc3ccccc3c2)cc1.[Cl-] | 16

System: Klebsiella pneumoniae
Assay: Antibacterial activity against drug-resistant carbapenemase producing Klebsiella pneumoniae clinical isolate KP-14-5 after 16 to 20 hrs by broth microdilution method
Format: functional
Procedure, shortened: as §1

Row | Compound | MIC [µg/mL]
17 | CCCCCCCC[N+](C)(C)CC(=O)Nc1ccc(C(=O)/C=C/c2ccc3ccccc3c2)cc1.[Cl-] | 16

System: Staphylococcus aureus
Assay: Antibacterial activity against methicillin-resistant Staphylococcus aureus clinical isolate 1104060 after 16 to 20 hrs by broth microdilution method
Format: functional
Procedure, shortened: as §1

Row | Compound | MIC [µg/mL]
18 | CCCCCCCC[N+](C)(C)CC(=O)Nc1ccc(C(=O)/C=C/c2ccc3ccccc3c2)cc1.[Cl-] | 16

System: Enterococcus faecalis
Assay: Antibacterial activity against Enterococcus faecalis ATCC 29212 after 16 to 20 hrs by broth microdilution method
Format: functional
Procedure, shortened: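 Broth microdilution per CLSI. Bacteria grown 4-6 h (about 10⁸ CFU/mL), then diluted to about 10⁶ CFU/mL. Medium: Mueller-Hinton broth, except Luria-Bertani broth for E. coli. Compounds in sterile water, twofold series 256-0.5 µg/mL, mixed 1:1 with inoculum, 37 °C for 16-20 h. MIC is the lowest concentration without visible growth. Duplicate wells; experiment repeated at least twice.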

Row | Compound | MIC [µg/mL]
19 | CCCCCCCC[N+](C)(C)CC(=O)Nc1ccc(C(=O)/C=C/c2ccc3ccccc3c2)cc1.[Cl-] | 2

System: Staphylococcus aureus
Assay: Antibacterial activity against methicillin-resistant Staphylococcus aureus clinical isolate 20131012632sau after 16 to 20 hrs by broth microdilution method
Format: functional
Procedure, shortened: as §1

Row | Compound | MIC [µg/mL]
20 | CCCCCCCC[N+](C)(C)CC(=O)Nc1ccc(C(=O)/C=C/c2ccc3ccccc3c2)cc1.[Cl-] | 8

System: Staphylococcus aureus
Assay: Induction of inner membrane permeabilization in Staphylococcus aureus ATCC 29213 at 10 to 20 ug/ml measured every 2 mins for 12 mins by propidium iodide staining-based fluorescence assay
Format: functional, organism-based
Procedure, shortened: as §2

Row | Compound | Activity
21 | CCCCCCCC[N+](C)(C)CC(=O)Nc1ccc(C(=O)/C=C/c2ccc3ccccc3c2)cc1.[Cl-] | Active
